# Experimental data as given in paper PMC4019989 (Clinical cancer research : an official journal of the …, 2009).
# What was measured:
# Plasma pharmacokinetics = format: in vivo, human; conditions: for AUCinf, Mean: included C0; for AUClast, Mean: includes C0; for half-life / C0 / Cmax / Tmax / clearance: human, plasma, iv
# Summary of the method: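 Drug went in as an i.v. push over 1–2 min. Cycle 1 blood was drawn predose and at 5, 15, 30 min and 1, 2, 4 h postdose, plus predose and 30 min postdose on cycle 1 day 5 and day 1 of cycles 2 and 3. Plasma was assayed by validated LC/MS (lower limit of detection 0.10 μg/mL). Parameters came from pharmacokinetic analysis and modelling.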
# [1] = system: chymotrypsin-like activity of the proteasome; conditions: monkeys; i.v. for 5 consecutive days; multiple tissues; well tolerated; cited from earlier work
# [2] = preclinical studies; cited from earlier work
# [3] = 11 mg/m^2 i.v. push, n = 2, plasma
# [4] = 15 mg/m^2 i.v. push, n = 5, plasma
# [5] = 20 mg/m^2 i.v. push, n = 4, plasma
smiles,measurement,setting,value
CC(C)C[C@H](NC(=O)[C@H](CCc1ccccc1)NC(=O)CN1CCOCC1)C(=O)N[C@@H](Cc1ccccc1)C(=O)N[C@@H](CC(C)C)C(=O)[C@@]1(C)CO1 [carfilzomib],"AUCinf, Mean",Plasma pharmacokinetics; [3],"4,463 g·mL/h"
same,"AUClast, Mean",Plasma pharmacokinetics; [3],"4,457 ng·mL/h"
same,"AUCinf, Mean",Plasma pharmacokinetics; [4],"9,760 g·mL/h"
same,"AUClast, Mean",Plasma pharmacokinetics; [4],"9,728 ng·mL/h"
same,"AUCinf, Mean",Plasma pharmacokinetics; [5],"23,660 g·mL/h"
same,"AUClast, Mean",Plasma pharmacokinetics; [5],"23,123 ng·mL/h"
same,half-life,Plasma pharmacokinetics,< 30 min
same,C0,Plasma pharmacokinetics; 11 mg/m2,762 ng/mL
same,Cmax,Plasma pharmacokinetics; 11 mg/m2,90.2 ng/mL
same,Tmax,Plasma pharmacokinetics; 11 mg/m2,9 min
same,clearance,Plasma pharmacokinetics; 11 mg/m2,5060 mL/min
same,half-life,Plasma pharmacokinetics; 11 mg/m2,25.3 min
same,C0,Plasma pharmacokinetics; 15 mg/m2,2120 ng/mL
same,Cmax,Plasma pharmacokinetics; 15 mg/m2,326 ng/mL
same,Tmax,Plasma pharmacokinetics; 15 mg/m2,5.8 min
same,clearance,Plasma pharmacokinetics; 15 mg/m2,7050 mL/min
same,half-life,Plasma pharmacokinetics; 15 mg/m2,28.9 min
same,C0,Plasma pharmacokinetics; 20 mg/m2,5450 ng/mL
same,Cmax,Plasma pharmacokinetics; 20 mg/m2,683 ng/mL
same,Tmax,Plasma pharmacokinetics; 20 mg/m2,6 min
same,clearance,Plasma pharmacokinetics; 20 mg/m2,4130 mL/min
same,half-life,Plasma pharmacokinetics; 20 mg/m2,17.1 min
same,clearance (in words),"Plasma pharmacokinetics; patients, i.v. push",higher than liver blood flow
same,Proteasome (chymotrypsin-like activity) inhibition,[1],> 80%
same,Time for serum concentrations to approach the limit of assay detection,[2],≤ 1 h
